Assay results: ChEMBL document CHEMBL3745600, “2-Amino-thiophene derivatives present antileishmanial activity mediated by apoptosis and immunomodulation in vitro” (Eur J Med Chem, 2015)
In brackets after ≈: the same amount, converted by molar mass. Activity calls are given as the source filed them. No cut-off for these calls is given here.

What was measured:
[1] = Cytotoxicity against Swiss mouse peritoneal macrophages after 24 hrs by MTT assay; format: cell-based, Peritoneal macrophage cell
Method in brief: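 Macrophages were collected from Swiss mice 5 days after thioglycollate (3%) elicitation. About 1 x 10^6 cells per well were incubated in RPMI 1640 with 10% heat-inactivated FBS and compound for 24 h at 37°C, 5% CO₂. MTT was added for 4 h, followed by 10% SDS, and absorbance was read at 540 nm. CC50 was obtained by probit regression.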

[2] = Toxicity in human RBC assessed as induction of hemolytic activity after 1 hr by spectrometer analysis; format: cell-based, Erythrocyte; settings: red blood cells (RBC)
Method in brief: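 A 5% suspension of human erythrocytes in PBS was mixed 4:1 with serial compound dilutions and incubated 1 h at 37°C. The reaction was stopped with PBS (pH 7.2) and spun 10 min at 1000 x g, and supernatant absorbance was read at 540 nm. Haemolysis was expressed relative to a drug-free blank and to water-induced total lysis. HC50 was obtained by probit regression.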

[3] = Selectivity index, ratio of CC50 for Swiss mouse peritoneal macrophages to IC50 for promastigotes of Leishmania amazonensis IFLA/BR/67/PH8; format: functional
Method in brief: (§1)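 Promastigote values came from haemocytometer counts after 72 h at 25°C. Axenic amastigote values came from MTT readings after 24 h at 32°C, using amastigotes differentiated at pH 4.6. All 50% values were obtained by probit regression.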

[4] = Selectivity index, ratio of HC50 for human RBC to IC50 for promastigotes of Leishmania amazonensis IFLA/BR/67/PH8; method in brief: as §1
[5] = Selectivity index, ratio of CC50 for Swiss mouse peritoneal macrophages to EC50 for axenic amastigotes of Leishmania amazonensis IFLA/BR/67/PH8; method in brief: as §1
[6] = Selectivity index, ratio of HC50 for human RBC to IC50 for axenic amastigotes of Leishmania amazonensis IFLA/BR/67/PH8; method in brief: as §1
[7] = system: Leishmania amazonensis; assay: Antileishmanial activity against promastigotes of Leishmania amazonensis IFLA/BR/67/PH8 assessed as induction of early apoptosis using Annexin-V staining at IC50 after 4 hrs by flow cytometry (reference value: 8.3%); format: functional
[8] = system: Leishmania amazonensis; assay: Antileishmanial activity against promastigotes of Leishmania amazonensis IFLA/BR/67/PH8 assessed as induction of early apoptosis using Annexin-V staining at 2 times IC50 after 4 hrs by flow cytometry (reference value: 8.3%); format: functional
[9] = system: Leishmania amazonensis; assay: Antileishmanial activity against promastigotes of Leishmania amazonensis IFLA/BR/67/PH8 assessed as induction of early apoptosis using Annexin-V staining at 4 times IC50 after 4 hrs by flow cytometry (reference value: 8.3%); format: functional
[10] = system: Leishmania amazonensis; assay: Antileishmanial activity against promastigotes of Leishmania amazonensis IFLA/BR/67/PH8 assessed as induction of late apoptosis using Annexin-V/PI staining at IC50 after 4 hrs by flow cytometry (reference value: 12.05%); format: functional
[11] = system: Leishmania amazonensis; assay: Antileishmanial activity against promastigotes of Leishmania amazonensis IFLA/BR/67/PH8 assessed as induction of late apoptosis using Annexin-V/PI staining at 2 times IC50 after 4 hrs by flow cytometry (reference value: 12.05%); format: functional
[12] = system: Leishmania amazonensis; assay: Antileishmanial activity against promastigotes of Leishmania amazonensis IFLA/BR/67/PH8 assessed as induction of late apoptosis using Annexin-V/PI staining at 4 times IC50 after 4 hrs by flow cytometry (reference value: 12.05%); format: functional
[13] = system: Leishmania amazonensis; assay: Antileishmanial activity against promastigotes of Leishmania amazonensis IFLA/BR/67/PH8 assessed as induction of necrosis using Annexin-V-FITC/PI staining at 4 times IC50 after 4 hrs by flow cytometry (reference value: 2.6%); format: functional
[14] = system: Leishmania amazonensis; assay: Antileishmanial activity against promastigotes of Leishmania amazonensis IFLA/BR/67/PH8 assessed as induction of DNA fragmentation at 1 to 4 times IC50 after 24 hrs by agarose gel electrophoresis; format: functional, organism-based
Method in brief: (§2)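 Genomic DNA was extracted with phenol/chloroform and run on agarose with GelRed (1:500) for 1 h at […]. Fragmentation was viewed under UV as a qualitative read-out.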

[15] = system: Leishmania amazonensis; assay: Antileishmanial activity against axenic amastigotes of Leishmania amazonensis IFLA/BR/67/PH8 infected in Swiss mouse peritoneal macrophages assessed as reduction of survival rate after 24 hrs by light microscopy analysis; format: functional, organism-based
Method in brief: (§3)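 Peritoneal macrophages were plated on glass coverslips at 1 x 10^6 cells/mL in supplemented RPMI 1640 and allowed to adhere for 2 h at 34°C, 5% CO₂. They were infected for 3 h with stationary-phase promastigotes at 10 parasites per macrophage, washed with PBS, then exposed to compound for 24 or 72 h. Coverslips were fixed and Panoptic-stained, and 300 macrophages per coverslip were counted by light microscopy. EC50 was derived by probit regression.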

[16] = system: Leishmania amazonensis; assay: Antileishmanial activity against axenic amastigotes of Leishmania amazonensis IFLA/BR/67/PH8 infected in Swiss mouse peritoneal macrophages assessed as reduction of survival rate after 72 hrs by light microscopy analysis; format: functional, organism-based; method in brief: as §3
[17] = system: Peritoneal macrophage cell; assay: Immunomodulatory activity in Swiss mouse peritoneal macrophages infected with promastigotes form of Leishmania amazonensis IFLA/BR/67/PH8 assessed as increase of TNFalpha production at 6.25 to 25 uM after 72 hrs by sandwich ELISA; format: functional, cell-based
Method in brief: (§4)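 Supernatants came from infected macrophages treated for 72 h at 37°C, 5% CO₂. TNF-α, IL-12 and IL-10 were measured by sandwich ELISA at 450 nm against murine recombinant cytokine standards. NO was estimated as nitrite by the Griess reaction at 540 nm against a sodium nitrite standard. LPS (10 mg/L) served as positive control. Three experiments were run in triplicate.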

[18] = system: Peritoneal macrophage cell; assay: Immunomodulatory activity in Swiss mouse peritoneal macrophages infected with promastigotes form of Leishmania amazonensis IFLA/BR/67/PH8 assessed as increase of IL-12 production at 6.25 to 25 uM after 72 hrs by sandwich ELISA; format: functional, cell-based; method in brief: as §4
[19] = system: Peritoneal macrophage cell; assay: Immunomodulatory activity in Swiss mouse peritoneal macrophages infected with promastigotes form of Leishmania amazonensis IFLA/BR/67/PH8 assessed as increase of IL-10 production at 6.25 to 25 uM after 72 hrs by sandwich ELISA; format: functional, cell-based; method in brief: as §4
[20] = system: Leishmania amazonensis; assay: Antileishmanial activity against promastigotes of Leishmania amazonensis IFLA/BR/67/PH8 assessed as induction of necrosis using Annexin-V-FITC/PI staining at IC50 after 4 hrs by flow cytometry (reference value: 2.6%); format: functional
[21] = system: Leishmania amazonensis; assay: Antileishmanial activity against promastigotes of Leishmania amazonensis IFLA/BR/67/PH8 assessed as induction of necrosis using Annexin-V-FITC/PI staining at 2 times IC50 after 4 hrs by flow cytometry (reference value: 2.6%); format: functional
[22] = system: Leishmania amazonensis; assay: Antileishmanial activity against promastigotes of Leishmania amazonensis IFLA/BR/67/PH8 assessed as viable cells using Annexin-V staining at IC50 after 4 hrs by flow cytometry (reference value: 77%); format: functional
[23] = system: Leishmania amazonensis; assay: Antileishmanial activity against promastigotes of Leishmania amazonensis IFLA/BR/67/PH8 assessed as viable cells using Annexin-V staining at 2 times IC50 after 4 hrs by flow cytometry (reference value: 77%); format: functional
[24] = system: Leishmania amazonensis; assay: Antileishmanial activity against promastigotes of Leishmania amazonensis IFLA/BR/67/PH8 assessed as viable cells using Annexin-V staining at 4 times IC50 after 4 hrs by flow cytometry (reference value: 77%); format: functional
[25] = system: Leishmania amazonensis; assay: Antileishmanial activity against axenic amastigotes of Leishmania amazonensis IFLA/BR/67/PH8 after 24 hrs by MTT assay; settings: IFLA/BR/67/PH8, 24 h
[26] = system: Leishmania amazonensis; assay: Antileishmanial activity against promastigotes of Leishmania amazonensis IFLA/BR/67/PH8 after 72 hrs by Neubauer haemocytometer counting; settings: IFLA/BR/67/PH8, 72 h
[27] = system: Leishmania amazonensis; assay: Antileishmanial activity against promastigotes of Leishmania amazonensis IFLA/BR/67/PH8 assessed as induction of DNA fragmentation at IC50 after 24 hrs by agarose gel electrophoresis; format: functional, organism-based; method in brief: as §2

| Compound | IC50 [26] | CC50 at 24 h [1] | HC50 at 1 h [2] | Ratio CC50/IC50 [3] | Selectivity Index [4] | Ratio CC50/EC50 [5] | Selectivity Index [6] | EC50 [25] | other results |
| --- | --- | --- | --- | --- | --- | --- | --- | --- | --- |
| COc1ccc(Br)c(/C=N/c2sc3c(c2C#N)CCCC3)c1 | 88 µM | 211 µM | > 800 µM | 2.4 | > 9.1 | 1.26 | > 4.78 | 167 µM |  |
| N#Cc1c(/N=C/c2ccc([N+](=O)[O-])cc2)sc2c1CCCC2 | 187 µM | 229 µM | > 800 µM | 1.22 | > 4.27 | 1.07 | > 3.76 | 213 µM |  |
| N#Cc1c(/N=C/c2ccc3ncccc3c2)sc2c1CCCCC2 | 165 µM | 438 µM | 716 µM | 2.66 | 4.35 | 3.31 | 5.41 | 132 µM |  |
| N#Cc1c(/N=C/c2cccs2)sc2c1CCCCC2 | 189 µM | 722 µM | > 800 µM | 3.81 | > 4.22 | 3.75 | > 4.16 | 192 µM |  |
| N#Cc1c(/N=C/c2cccs2)sc2c1CCC2 | 139 µM | 540 µM | > 800 µM | 3.87 | > 5.73 | 2.56 | > 3.79 | 211 µM |  |

These reach a lower IC50 [26]. Values come first.

| IC50 [26] | Compound | CC50 at 24 h [1] | HC50 at 1 h [2] | Ratio CC50/IC50 [3] | Selectivity Index [4] | Ratio CC50/EC50 [5] | Selectivity Index [6] | EC50 [25] | other results |
| --- | --- | --- | --- | --- | --- | --- | --- | --- | --- |
| 3.65 µM | N#Cc1c(/N=C/c2cc3cc(Br)ccc3[nH]2)sc2c1CCCCC2 | 32 µM | > 800 µM | 8.77 | > 219 | 1.59 | > 39.8 | 20.1 µM | Activity [7]: 4.8%; Activity [8]: 5.6%; Activity [9]: 4.3%; Activity [10]: 9.06%; Activity [11]: 27.3%; Activity [12]: 27.1%; Activity [13]: 53.2%; Activity [14]: Active; Activity [15]: Dose-dependent effect; Activity [16]: Dose-dependent effect; Activity [17]: Active; Activity [18]: Active; Activity [19]: inactive; Activity [20]: 6.1%; Activity [21]: 22.7%; Activity [22]: 79.9%; Activity [23]: 44.3%; Activity [24]: 15.3% |
| 0.17 µM | C[C@@H]1[C@H](O)[C@@H](C)/C=C/C=C/C=C/C=C/C=C/C=C/C=C/[C@H](O[C@@H]2O[C@H](C)[C@@H](O)[C@H](N)[C@@H]2O)C[C@@H]2O[C@](O)(C[C@@H](O)C[C@@H](O)[C@H](O)CC[C@@H](O)C[C@@H](O)CC(=O)O[C@H]1C)C[C@H](O)[C@H]2C(=O)O [AMPHOTERICIN B] | 0.18 µM | 11.6 µM | 1.05 | 68.2 | 0.78 | 50.4 | 0.23 µM | Activity [7]: 6%; Activity [8]: 10.4%; Activity [9]: 10.3%; Activity [10]: 23.8%; Activity [11]: 38.8%; Activity [12]: 42.2%; Activity [13]: 8.6%; Activity [27]: Active; EC50 ([16]; IFLA/BR/67/PH8, 72 h): 169 µg/mL (≈ 183 µM); Activity [20]: 2.8%; Activity [21]: 5.2%; Activity [22]: 67.2%; Activity [23]: 45.5%; Activity [24]: 38.8% |
| 49.1 µM | N#Cc1c(/N=C/c2ccc3ncccc3c2)sc2c1CCC2 | 196 µM | 625 µM | 3.99 | 12.7 | 1.9 | 6 | 103 µM |  |
| 61.5 µM | N#Cc1c(/N=C/c2ccccc2)sc2c1CCCC2 | 141 µM | 682 µM | 2.29 | 11.1 | 1.13 | 5.4 | 124 µM |  |
